This is an account of results in ChEMBL document CHEMBL1154463, “Synthesis and induction of G0-G1 phase arrest with apoptosis of 3,5-dimethyl-6-phenyl-8-(trifluoromethyl)-5,6-dihydropyrazolo[3,4-f][1,2,3,5]tetrazepin-4(3H)-one” (Eur J Med Chem, 2008).

Where a name gives a salt, the structure may show the parent alone. Activity calls are given as the source filed them. No cut-off for these calls is given here.

Experiment [1] relates to K562. The experiment in a line: Induction of apoptosis in imatinib mesylate-resistant human K562 cells after 48 hrs. Format: functional, cell-based. An outline of the steps:
(§1)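 Cells exposed 48 h to a range of concentrations, then 2 × 10⁵ cells pelleted (300 × g) and stained with acridine orange and ethidium bromide ([…]). Read by fluorescence microscopy under oil immersion. Apoptosis scored by perinuclear chromatin condensation and apoptotic bodies, counting ≥300 cells. AC50 = concentration giving 50% apoptotic cells. Bars: SE.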

Experiment [2] has as its system K562. Nature of the experiment: Induction of apoptosis in human K562 cells assessed as accumulation at sub GO-G1 phase accumulation after 24 hrs by flow cytometry. Format: functional, cell-based. A digest of the protocol:
(§2)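 K562 cells cultured 24 h and 48 h without compound or at 25, 50 or […] (unit as printed). Cells washed in ice-cold PBS, resuspended at 10⁶/ml in hypotonic propidium iodide ([…])/0.03% v/v NP-40 in 0.1% sodium citrate for 30 min. DNA content read by flow cytometry as single-parameter histograms; G0–G1 and sub-G0–G1 fractions taken as percent of cells.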
(In general: A flow cytometer gives signals particle by particle.)

Experiment [3] relates to K562. Nature of the experiment: Induction of apoptosis in human K562 cells assessed as accumulation at sub GO-G1 phase accumulation at 50 uM after 24 hrs by flow cytometry. Format: functional. A digest of the protocol:
as §2

Experiment [4] deals with K562. Nature of the experiment: Cytotoxicity against human K562 cells after 48 hrs by trypan blue exclusion method. Format: functional, cell-based. Conditions: K562, 48 h. A digest of the protocol: (§3)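 2 × 10⁵ cells in 1 ml complete medium treated with a range of concentrations, added as freshly prepared DMSO solution (final DMSO ≤0.3% v/v), for 48 h. Viable cells counted and expressed as percent of untreated control proliferation; IC50 = concentration inhibiting 50% of growth, from 48 h exposure. Bars: SE.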

Experiment [5] relates to HL-60. The experiment in a line: Cytotoxicity against multidrug-resistant human HL60 cells after 48 hrs by trypan blue exclusion method. Conditions: HL-60, 48 h. Format: functional, cell-based. A digest of the protocol:
as §3

Experiment [6] deals with K562. Nature of the experiment: Cell cycle arrest in human K562 cells assessed as accumulation at GO-G1 phase at 50 uM after 48 hrs by flow cytometry. Format: functional. A digest of the protocol:
as §2

Experiment [7] deals with K562. Nature of the experiment: Cytotoxicity against imatinib mesylate-resistant human K562 cells after 48 hrs by trypan blue exclusion method. Format: functional, cell-based. Conditions: K562, 48 h. An outline of the steps:
as §3

In experiment [8] the test system is HL-60. The experiment in a line: Induction of apoptosis in multidrug resistant human HL60 cells after 48 hrs. Conditions: HL-60, 48 h. Format: functional, cell-based. A digest of the protocol:
as §1

Experiment [9] deals with K562. The experiment in a line: Cell cycle arrest in human K562 cells assessed as accumulation at GO-G1 phase after 24 hrs by flow cytometry. Format: functional, cell-based. An outline of the steps: as §2
Experiment [10] relates to K562. Nature of the experiment: Induction of apoptosis in human K562 cells after 48 hrs. Format: functional, cell-based. Conditions: K562, 48 h.
Experiment [11] has as its system K562. The experiment in a line: Induction of apoptosis in human K562 cells assessed as accumulation at sub GO-G1 phase accumulation at 50 uM after 48 hrs by flow cytometry. Format: functional. An outline of the steps: as §2
Experiment [12] concerns HL-60. The experiment in a line: Induction of apoptosis in human HL60 cells after 48 hrs. Format: functional, cell-based. Conditions: HL-60, 48 h. A digest of the protocol: as §1
For experiment [13], the system named is K562. The experiment in a line: Cell cycle arrest in human K562 cells assessed as accumulation at GO-G1 phase at 50 uM after 24 hrs by flow cytometry. Format: functional. A digest of the protocol: as §2
Experiment [14] relates to HL-60. Nature of the experiment: Cytotoxicity against human HL60 cells after 48 hrs by trypan blue exclusion method. Format: functional, cell-based. Conditions: HL-60, 48 h. A digest of the protocol: as §3
Experiment [15] has as its system HL-60. Nature of the experiment: human HL60 cells after 48 hrs. The settings on record: HL-60, 48 h.

Take `CS(=O)(=O)OCCCCOS(C)(=O)=O`: in the experiment with K562 [1], the result was Active.
Usually IC50 stands for the concentration at which inhibition is half-maximal. The AC50 is the concentration giving half of the maximal activity seen. A high value points to activity only at high concentration. Turning to `CN1N=Nc2c(C(F)(F)F)nn(-c3ccccc3)c2N(C)C1=O`, the outcome with K562 [2] was inactive. Moreover, the Activity in the experiment on K562 [3] was 5%; in the experiment on K562 [6], 28.7%; in the experiment on K562 [9], “Dose-dependent effect”; in the experiment with K562 [11], 52.2%; in the experiment on K562 [13] it was 60.7%. Moreover, the IC50 was 40 µM in the experiment on K562 [4], 30 µM with HL-60 [5], 38 µM in the experiment on K562 [7] and 21 µM in the experiment with HL-60 [14]. Further, the AC50 with HL-60 [8] came to 38 µM; with K562 [10], 57 µM; with K562 [1] (K562, 48 h) it was 62 µM; in the experiment on HL-60 [12] it was 36 µM.
For `COc1cc([C@@H]2c3cc4c(cc3[C@@H](O[C@@H]3O[C@@H]5CO[C@@H](C)O[C@H]5[C@H](O)[C@H]3O)[C@H]3COC(=O)[C@H]23)OCO4)cc(OC)c1O` [ETOPOSIDE], the AC50 was greater than 400 µM with HL-60 [8] and 0.4 µM in the experiment on HL-60 [12].
Take `COc1cccc2c1C(=O)c1c(O)c3c(c(O)c1C2=O)C[C@@](O)(C(C)=O)C[C@@H]3O[C@H]1C[C@H](N)[C@H](O)[C@H](C)O1` [DAUNORUBICIN]: the AC50 with HL-60 [15] amounted to 0.1 µM; in the experiment with HL-60 [8] it was 38 µM.
In the case of `Cc1ccc(NC(=O)c2ccc(CN3CCN(C)CC3)cc2)cc1Nc1nccc(-c2cccnc2)n1` [IMATINIB MESYLATE], the AC50 in the experiment with K562 [10] came to 62 µM.
